# Compound activity deposited in PubChem by Broad Institute.
# A selection: hits, their analogues and other compounds. The true share with any hit is near 3.2%.
# Cneo AK release = Cryptococcus neoformans cell lysis inducers, primary screen, AK release luminescence, single concentration | actives 0.2% (n = 360,000) | lysis activity, % at 15 µM | C. neoformans lysis, adenylate kinase release luminescence, 4 h; normalised: neutral wells 0, clomiphene wells 100;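 active means mean lysis activity across replicates of at least 80%, whatever share of replicates individually reach that level; inactive means mean lysis activity below 80%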
#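 Signal: Adenylate kinase release luminescence | Assay system: Log-phase Cryptococcus neoformans yeast cells | Input: Cells at 5 × 10^6 per mL | Buffer or medium: Fresh YPD growth medium | Compound: Single dose | Schedule: Static 4 h at 37 °C with compound, 1 h detection | Controls: Clomiphene | Read-out: Luminescence rise reflecting yeast cell lysis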
# S100A4 MyoIIA = inhibitors of S100A4-myosin IIA peptide binding, primary screen, biochemical, fluorescence polarization, TAMRA-MyoIIA peptide; inhibition, % at 10.7 µM; actives 0.14% (n = 360,000); AID 652163, 2013; Protein S100-A4 (Homo sapiens), P26447;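 active means mean inhibition of at least 70% across replicates, with every replicate also reaching that level; inconclusive means mean inhibition reaches 70% but some replicates fall short; inactive means mean inhibition below 70%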
# Target sequence (P26447 whole entry, looked up): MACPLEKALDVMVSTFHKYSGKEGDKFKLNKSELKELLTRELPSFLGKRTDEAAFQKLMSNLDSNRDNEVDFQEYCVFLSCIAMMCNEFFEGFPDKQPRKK
#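 Material: human S100A4 monomer with TAMRA-labelled myosin IIA peptide; buffer or medium: HEPES pH 7.2 with CaCl2, KCl, NaCl, DTT, Triton; compound dosing: one concentration per compound; schedule: 5 min incubation before reading; benchmarks: neutral control DMSO, positive control TFP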
# AF4-AF9 inh = inhibitors of AF4 peptide binding to AF9, primary screen, biochemical, AlphaScreen, biotin-AF4 peptide, FLAG-AF9, single point; Protein AF-9 (Homo sapiens), P42568; inhibition, % at 10 µM; actives 0.47% (n = 350,000); AID 651704, 2012;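 active means every replicate reaching a set inhibition limit, whatever the replicate mean, cut at about 25% in these data; inconclusive means mean inhibition reaches that limit but some replicates miss it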;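 further: 0% = plate neutral control median and 100% = total signal loss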
# Target sequence (P42568 whole entry, looked up): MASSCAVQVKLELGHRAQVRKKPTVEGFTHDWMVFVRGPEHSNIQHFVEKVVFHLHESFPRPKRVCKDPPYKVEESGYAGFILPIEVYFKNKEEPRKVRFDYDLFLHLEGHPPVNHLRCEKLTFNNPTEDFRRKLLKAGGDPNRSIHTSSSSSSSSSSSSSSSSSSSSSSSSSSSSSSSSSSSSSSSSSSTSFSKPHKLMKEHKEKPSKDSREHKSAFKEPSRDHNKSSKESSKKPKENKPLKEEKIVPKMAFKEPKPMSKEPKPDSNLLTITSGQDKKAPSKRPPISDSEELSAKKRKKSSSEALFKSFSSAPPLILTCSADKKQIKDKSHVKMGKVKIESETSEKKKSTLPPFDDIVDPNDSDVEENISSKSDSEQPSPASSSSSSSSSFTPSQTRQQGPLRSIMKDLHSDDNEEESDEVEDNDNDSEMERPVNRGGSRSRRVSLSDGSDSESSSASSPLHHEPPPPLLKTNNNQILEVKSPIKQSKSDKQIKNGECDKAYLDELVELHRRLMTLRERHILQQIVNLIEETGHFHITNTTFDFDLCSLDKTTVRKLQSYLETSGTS
# PfHsp90 set2 = growth inhibition of PfHsp90-expressing yeast, primary screen, antimalarial PfHsp90 inhibitor project, S. cerevisiae, BacTiter-Glo luminescence, single point, set 2; inhibition, % at 9.4 µM; actives 0.32% (n = 310,000); BacTiter-Glo ATP, 48 h; yeast lacking PDR1 and PDR3 efflux regulators;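 active means every replicate shows inhibition above about 80%, whatever the replicate mean, limit read from the data; inconclusive means mean inhibition reaches the set limit but some replicate falls short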;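 further: 0% = DMSO neutral controls and 100% = 20 µM radicicol positive controls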
# rRNA inh HTS = reduced GFP signal of wild-type E. coli, primary screen, bacterial rRNA inhibitor project, GFP/RFP fluorescence, OD600, single point; AID 720706, 2013; E. coli WT GFP vs humanized-ribosome RFP mutants, 24 h; stronger effect = lower value; DMSO median 0, no signal -100; GFP signal change (wild-type ribosome), % (test concentration not listed); actives 1.6% (n = 350,000);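 active means significant combined selectivity score with lowered wild-type GFP, culture density cut under 30%, mutant RFP and density less affected; inactive means any of these conditions unmet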
# DENV2 CPE rescue = inhibitors of DENV2 cytopathic effect, primary screen, cell-based, plate reader, single concentration; DENV2-infected cells, cytopathic effect rescue; CPE inhibition, % at 9.99 µM; actives 1.7% (n = 350,000); AID 651640, 2012; in the data active means CPE inhibition above about 20%, passing the limit was not always enough; inconclusive means no clear call, values can overlap the other calls; tested in BHK-21 cells;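 further: 0% = median of neutral control wells and 100% = median of positive control wells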
# Active calls of the source: *; ? = inconclusive; nt = no result shown.
SMILES,Cneo AK release,S100A4 MyoIIA,AF4-AF9 inh,PfHsp90 set2,rRNA inh HTS,DENV2 CPE rescue
CN(C(=O)Oc1cccc2ccccc12)C1C=CCC1 (stereo unspecified),6,-4,-4,-21,-20,65*
O=C(Cc1ccccn1)N1CCCCN2[C@H](CO)[C@H](c3ccc(-c4ccccc4)cc3)[C@H]2C1,-2,16,2,nt,0,-6
COCCOC(=O)C1=C(C)OC(N)=C(C(=O)OC)C12C(=O)Nc1ccccc12 (stereo unspecified),-2,nt,nt,12,nt,nt
Oc1ccccc1CN(CCc1ccccc1)Cc1ccccc1,2,-2,-8,-28,-26*,0
O=C(O)[C@@H]1[C@@H](CO)[C@@H]2Cn3c(ccc(-c4ccc(F)cc4)c3=O)[C@H]1N2CC1CCCCC1,-4,11,3,nt,0,-4
CCOP(=O)(C#Cc1ccccc1)C(O)c1ccc(Br)cc1 (stereo unspecified),nt,2,-2,-2,-48,-7
O=[N+]([O-])c1ccc(N2CCCCCC2)c2ncccc12,nt,-6,27*,nt,-42,-1
COCC#Cc1ccc([C@H]2[C@H](CO)N3CCCCN(C(=O)Cc4ccccn4)C[C@@H]23)cc1,-2,-53,-3,nt,-2,2
O=C(Nc1ccc(Cl)cc1)OC1CN2CCC1CC2 (stereo unspecified),nt,1,-1,-3,nt,19
c1ccc(-c2ccncc2)cc1,2,99*,-3,15,11,-1
COP(=O)(C#Cc1ccccc1)C(O)c1ccc(Br)cc1 (stereo unspecified),nt,2,-2,1,-30*,1
Nc1c(C(=O)NCCc2ccccc2)c2nc3ccccc3nc2n1CCN1CCOCC1,4,nt,nt,46,nt,nt
Cc1ccc(-c2nc3ccccc3c(=O)n2-c2nccs2)cc1,-1,nt,nt,-20,nt,nt
Cc1nc2ccccc2c(=O)n1-c1nccs1,nt,-1,-7,nt,4,43*
CN1[C@@H]2CN(CC(F)(F)F)C[C@H]1C2c1ccc(Br)cc1 (stereo partly specified),nt,nt,nt,nt,-4,nt
CN1CCN(C(=O)CN=[N+]=[N-])CC1,-4,-5,0,nt,nt,1
Oc1ccc2c3c1OC1c4oc5ccccc5c4C[C@@]4(O)[C@@H](C2)N(CC2CC2)CC[C@]314 (stereo partly specified),-3,3,nt,nt,-20*,?
CC1=C(O)C(=O)C=C2C1=CC=C1C2(C)CCC2(C)C3CC(C)(C(=O)O)CCC3(C)CCC12C (stereo unspecified),nt,-3,-1,125*,3,-2
C=CCN1[C@@H]2CN(C(C)=O)C[C@H]1C2c1ccc(Br)cc1 (stereo partly specified),nt,nt,nt,nt,-3,nt
C=CCN1[C@@H]2CN(CC(F)(F)F)C[C@H]1C2c1ccc(Br)cc1 (stereo partly specified),nt,nt,nt,nt,-5,nt
Oc1ccc2c3c1OC1c4[nH]c5ccccc5c4C[C@@]4(O)C(C2)N(CC2CC2)CC[C@]314 (stereo partly specified),-1,-3,nt,nt,8,-10
CC(=O)N1C[C@@H]2C(c3ccccc3)[C@H](C1)N2CC1CC1 (stereo partly specified),nt,nt,nt,nt,1,nt
Clc1ccccc1CN1CCN(c2ccccc2Cl)CC1,nt,-4,1,-8,-42*,nt
O=C(O)[C@H]1[C@H](CO)[C@H]2Cn3c(ccc(-c4ccncc4)c3=O)[C@@H]1N2C(=O)C1CC1,nt,nt,nt,nt,4,nt
CCCC#Cc1ccc([C@H]2[C@H]3CN(C(=O)Cc4ccccn4)CCCCN3[C@H]2CO)cc1,0,6,2,nt,-1,21*
SMILES,Cneo AK release,S100A4 MyoIIA,AF4-AF9 inh,PfHsp90 set2,rRNA inh HTS,DENV2 CPE rescue
CC(C)(C)n1nnnc1C(C1CC1)N1CCC2(CC1)C(=O)NCN2c1ccccc1 (stereo unspecified),2,-3,8,nt,-16*,1
O=c1[nH]c(CN2CC=C(c3ccccc3)CC2)nc2cc(C(F)(F)F)ccc12,88*,nt,nt,-4,nt,nt
O=[N+]([O-])c1ccc(N2CCOCC2)c2c1no[n+]2[O-],-6,4,6,nt,-24*,-12
O=C1NC(=O)C(=Cc2ccc(OCC(=O)N3CCOCC3)cc2)C(=O)N1,nt,-1,-1,15,12,64*
c1ccc(C2CC2)c(OCC2=NCCN2)c1,0,1,-1,1,nt,75*
Clc1cc(Cl)c(-c2cc(Cl)c(Cl)cc2Cl)cc1Cl,2,0,nt,-1,8,23*
Cc1cc2c(C(C)C)c(O)c(O)c(C=O)c2c(O)c1-c1c(C)cc2c(C(C)C)c(O)c(O)c(C=O)c2c1O,0,-9,6,nt,-7.7*,9
O=C(O)c1cccc2c1NC(c1cccc([N+](=O)[O-])c1)C1CC(Sc3ccccc3[N+](=O)[O-])C(Cl)C21 (stereo unspecified),nt,-4,27*,2,-24,8
COC(=O)[C@H]1[C@H](CO)[C@H]2Cn3c(ccc(-c4ccccc4OC)c3=O)[C@@H]1N2Cc1ccccc1,-1,nt,-1,nt,-4,nt
O=C(Cc1ccccn1)N1CCCCN2[C@H](C1)[C@@H](c1ccc(-c3ccccc3)cc1)[C@@H]2CO,-1,-6,-6,nt,-1,21*
O=C(c1cc(-c2ccccc2)nc2ccccc12)N1CCC2(CC1)OCCO2,-6,-10,?,-1,-8,2
C/C=C/c1ccc([C@@H]2[C@H]3CN(C(=O)Cc4ccncc4)CCCCN3[C@H]2CO)cc1,-3,-7,-9,nt,7,82*
COC(=O)C1=C(c2c(C)noc2C)C[C@@H]2CC[C@H]1N2C(=O)NC1CCCCC1,2,-2,-1,7,15,48*
Cc1nc2ccccc2c(=O)n1-c1cc([N+](=O)[O-])cc([N+](=O)[O-])c1,1,1,0,-2,8,-6
COc1ccc2c3c([nH]c2c1)C(C)NCC3 (stereo unspecified),9,-36,30*,-31,nt,4
O=c1c2ccccc2nc(/C=C/c2ccc(O)cc2)n1-c1ccccc1O,-3,-7,4,7,-27*,0
